Assay results of several laboratories.
Compare with care: the assays were run in different laboratories.
Sample: plasma

NS(=O)(=O)OC[C@@H]1C[C@@H](n2ccc3c(N[C@H]4CCc5ccccc54)ncnc32)C[C@@H]1O
AUC(0-t) (human; intravenous; 15 mg/m²; patients): 780 ng·h/mL

Cn1cc(Nc2nc(N)nc(-c3cccc(-n4ccc5cc(C6CC6)cc(F)c5c4=O)c3CO)n2)cn1
AUC(0-t) (human; oral; 900 mg; single dose, fasted, suspension): 64100 ng·h/mL

CN1CC[C@@H](c2c(O)cc(O)c3c(=O)cc(-c4ccc(C(F)(F)F)cc4Cl)oc23)[C@@H]1CO
AUC(0-t) (human; oral; 50 mg; patients): 1430 ng·h/mL

CC(=O)N[C@H]1CC[C@H](NC(=O)CN2CCN(c3nncc(-c4ccc(C)cc4)n3)CC2)CC1
AUC(0-inf) (female human; oral; 100 mg; single dose, fasted, healthy volunteers): 6500 ng·h/mL

Cl.[2H]C([2H])([2H])CC(=O)c1cnc(NC(=O)C2CC2)cc1Nc1cccc(-c2ncn(C([2H])([2H])[2H])n2)c1OC
AUC (human; oral; 20 mg; multiple doses, once daily, steady state): 1100 ng·h/mL

Cc1ccc(C(=O)Nc2ccc(CN3CCN(C)CC3)c(C(F)(F)F)c2)cc1C#Cc1cnc2[nH]ncc2c1
AUC(0-t) (human; oral; 20 mg; single dose, healthy volunteers): 105 ng·h/mL

CNC(=O)n1ccc2cc(Oc3ccnc(NC(=O)c4ccc(C5CCN(CCO)CC5)cc4)c3)c(OCCOC)cc21
AUC(0-inf) (human; oral; 35 mg; single dose, healthy volunteers): 93.4 ng·h/mL

CC(C)n1c(Nc2cccnc2)nc2cnc(Nc3ccc(N4CCN(C)CC4)cc3)nc21
AUC(0-inf) (male human; oral; 150 mg): 1390 ng·h/mL

CC[C@H](C)CCCCC(=O)N[C@@H](CCN)C(=O)N[C@H](C(=O)N[C@@H](CCN)C(=O)N[C@H]1CCNC(=O)[C@H]([C@@H](C)O)NC(=O)[C@H](CCN)NC(=O)[C@H](CCN)NC(=O)[C@H](CC(C)C)NC(=O)[C@@H](Cc2ccccc2)NC(=O)[C@H](CCN)NC1=O)[C@@H](C)O
AUC(0-inf) (human; intravenous; 0.75 mg/kg; single dose, infusion): 20500 ng·h/mL

NC(=S)NN=Cc1ncccc1N
AUC(0-t) (human; oral; 150 mg): 990 ng·h/mL

COc1ccc([C@@H](O)c2cc(-c3ncnc4cc(N5CCOCC5)ccc34)c(F)cc2Cl)nn1
AUC(0-t) (human; oral; 200 mg; single dose, patients): 6790 ng·h/mL

C[C@H](O)C(=O)C1=Nc2c(nc(N)[nH]c2=O)NC1
AUC(0-t) (human; oral; 20 mg/kg; single dose, healthy volunteers): 5.29 ng·h/mL
